Results from different studies.
Compare with care: the assays were run in different laboratories.
Target: Cyclin-dependent kinase 11B (CDK11B, Homo sapiens, UniProt P21127)
Technique: competition with immobilised ligand

Nc1ncc2c(n1)-c1c([nH]c3ccc(C#CC4CC4)cc13)CCCC2 — remaining binding (binding; 1 µM): 91%
CO[C@H]1CC[C@H](CNc2ccc(S(=O)(=O)NC(=O)c3ccc(N4CCN(CC5=C(c6ccc(Cl)cc6)CC(C)(C)CC5)CC4)cc3Oc3cnc4[nH]ccc4c3)cc2[N+](=O)[O-])CC1 — remaining binding (cell-free assay; 1 µM): 98%
O=C(c1ccc(Nc2ncc(Cl)c(-c3cc4ccccc4s3)n2)cc1)N1CCC(N2CCCC2)CC1 — remaining binding (binding; 1 µM): 80%
FC(F)(F)Oc1cccc(-c2cnc3ccc(-c4ccncc4)nn23)c1 — remaining binding (cell-free assay; 5 µM): 100%
c1cncc(-c2cccc(Nc3nccc(NC4CCCCC4)n3)c2)c1 — remaining binding (binding; 10 µM): 80%
COc1ccc2cc(OCC3(C(=O)O)CN(C(=O)c4ccc(F)cc4)C3)ccc2c1 — remaining binding (cell-free assay; 1 µM): 100%
O=C(NCC1CCOCC1)c1n[nH]cc1NC(=O)c1c(F)cccc1F — remaining binding (binding; 1 µM): 96%
CN(C)c1ncc(F)c(-c2cnn3ncccc23)n1 — remaining binding (binding; 1 µM): 100%
CNC(=O)[C@@H]1CC[C@@H](n2c(-c3ccc4cnccc4c3)nc3ccc(C(=O)NCc4cccc(C(N)=O)c4)cc32)C1 — remaining binding (binding; 1 µM): 100%
CC1CCCN1c1nccc(-c2cnn3ncccc23)n1 (stereo not drawn) — remaining binding (binding; 1 µM): 100%
O=C(c1ccc(Nc2nccc(-c3cc4ccccc4s3)n2)cc1)N1CCC(N2CCCC2)CC1 — remaining binding (binding; 1 µM): 71%
CN(C)c1nccc(-c2cnc3ncccn23)n1 — remaining binding (binding; 1 µM): 100%
N#CC1(c2ccccn2)CCN(Cc2cc(C(=O)N3CCCC3)c(=O)n3ccccc23)CC1 — remaining binding (cell-free assay; 1 µM): 80%
O=C(NCCCN1CCOCC1)c1ccc(Nc2nccc(-c3cc4ccccc4s3)n2)cc1 — remaining binding (binding; 1 µM): 57%
N[C@H]1CCN(c2nccc(-c3cnn4ncccc34)n2)C1 — remaining binding (binding; 1 µM): 100%
O=C(NC[C@@H]1[C@H]2CN(C(=O)OCc3cc(C(F)(F)F)cc(C(F)(F)F)c3)C[C@@H]12)c1ccc2[nH]nnc2c1 — remaining binding (cell-free assay; 1 µM): 100%
COc1cnc(Nc2cccc(S(N)(=O)=O)c2)nc1N1CCN(c2ccccc2)CC1 — remaining binding (binding; 1 µM): 99%
Cc1cnn2ncc(-c3ccnc(N(C)C)n3)c2c1 — remaining binding (binding; 1 µM): 95%
CC(=O)N1CCC(c2ccc(C(=O)NC(=N)N)cc2C(F)(F)F)CC1 — remaining binding (cell-free assay; 1 µM): 100%
C[C@H]1CCN(c2nccc(-c3cnn4ncccc34)n2)C1 — remaining binding (binding; 1 µM): 90%
Cc1nc(Cc2cccc(C(F)(F)F)c2)sc1-c1ccc(C(N)=O)nc1 — remaining binding (cell-free assay; 1 µM): 97%
